Results collected from several papers.
Compare with care: the assays were run in different laboratories.
EGFR L861Q: Epidermal growth factor receptor (EGFR, Homo sapiens, UniProt P00533, L861Q)

Cc1ccc(NC(=O)c2ccnc(C(F)(F)F)c2)cc1-c1cc(OCCO)nc(N2CCOCC2)c1  remaining binding (EGFR L861Q; binding; 1 µM): 92%
CC#CC(=O)N1CCC[C@H]1c1nc(-c2ccc(C(=O)Nc3ccccn3)cc2)c2c(N)nccn12  inhibition (Epidermal growth factor receptor (EGFR, Homo sapiens, UniProt P00533, G719C); enzyme activity, inhibitor; 1 µM): 3%
COc1ccc2oc(-c3ccc4nc(N)oc4c3)c/c(=N\c3ccccc3NC(=O)CCN)c2c1  remaining binding (Epidermal growth factor receptor (EGFR, Homo sapiens, UniProt P00533, L858R); binding; 1 µM): 92%
CN1CCN(C(=O)c2ccc(NC(=O)Nc3ccc(N(C)c4ccnc(Nc5ccc(CS(C)(=O)=O)cc5)n4)cc3)cc2)CC1  remaining binding (Epidermal growth factor receptor (EGFR, Homo sapiens, UniProt P00533, del746-750); binding; 1 µM): 87%
C=CC(=O)N1CCC([C@@H]2CCNc3c(C(N)=O)c(-c4ccc(Oc5ccccc5)cc4)nn32)CC1  inhibition (EGFR L861Q; cell-free assay; 1 µM): 73%
CCCCC(=O)Nc1ccc(-c2ccc3ncn(CCC)c(=O)c3c2)cn1  remaining binding (EGFR L861Q; binding, competition with immobilised ligand; 0.5 µM): 100%
C1=C/COCc2cc(ccc2OCCN2CCCC2)Nc2nccc(n2)-c2cccc(c2)COC/1  remaining binding (Epidermal growth factor receptor (EGFR, Homo sapiens, UniProt P00533, del747-752/P753S); binding; 0.1 µM): 99%
COc1ccc2[nH]c3c4[nH]c5ccc(OC)cc5c4c4c(c3c2c1)C(=O)NC4=O  remaining binding (Epidermal growth factor receptor (EGFR, Homo sapiens, UniProt P00533, T790M); binding; 1 µM): 45%
CO[C@@H]1[C@H](N(C)C(=O)c2ccccc2)C[C@H]2O[C@]1(C)n1c3ccccc3c3c4c(c5c6ccccc6n2c5c31)C(=O)NC4  inhibition (Epidermal growth factor receptor (EGFR, Homo sapiens, UniProt P00533); enzyme activity, inhibitor; 1 µM): 55%
